Source: ChEMBL document CHEMBL1128557, “Synthesis, antitumor activity, and chemical properties of silaplatin and related platinum (II) and platinum (IV) complexes derived from beta-silyl amines” (J Med Chem, 1995)

How the values were obtained:
Tumor Cell line [1] = assay: Evaluated in vitro for the log10 molecular concentration that caused […] tumor growth of 60 human tumor cell lines.; type: functional, cell-based
Method in brief: (§1)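 Cells preincubated 24 h, then exposed to the agent at five 10-fold dilutions (0.01–100 μM for the platinum complexes) for 48 h. Cells fixed in situ and stained; solubilized stain read spectrophotometrically. Panel of leukemia, non-small-cell lung, ovarian and renal lines. Log GI50 or TGI taken per cell line in one experiment, then averaged across lines.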

Tumor Cell line [2] = assay: Evaluated in vitro for the log10 molecular concentration that caused 50 % inhibition of tumor growth of 60 human tumor cell lines; type: functional, cell-based; method in brief: as §1
Tumor Cell line [3] = assay: The compound was evaluated in vitro for the log10 molecular concentration that caused 50 % of 60 human tumor cell line kills; type: ADME, cell-based
Method in brief: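 Human tumor cell lines (leukemia, non-small-cell lung, ovarian, renal) were preincubated 24 h. Platinum complexes were then added as five 10-fold dilutions, 0.01–100 μM, for 48 h, followed by in situ fixation and staining, with solubilized stain read spectrophotometrically. Log LC50 (50% cell kill) was averaged across cell lines within one experiment.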

Substance | TGI (Tumor Cell line [1]) [µM] | GI50 (Tumor Cell line [2]) [µM] | Log LC50 (Tumor Cell line [3])
[Bis(aminomethyl)ethylmethylsilane]tetrachloroplatinum(IV) | 39.8 | 6.17 | 
[Bis(aminomethyl)pentamethylenesilane]dichloropaltinum(II) [listing 1 of 2 here] |  |  | > -4.01
[Bis(aminomethyl)pentamethylenesilane]dichloropaltinum(II) [listing 2 of 2 here] | 67.6 | 11.7 | 
[Bis(aminomethyl)pentamethylenesilane]tetrachloropaltinum(IV) [listing 1 of 2 here] |  |  | > -4.01
[Bis(aminomethyl)pentamethylenesilane]tetrachloropaltinum(IV) [listing 2 of 2 here] | 50.1 | 4.17 | 
[Bis(aminomethyl)tetramethylenesilane]dichloropaltinum(II) [listing 1 of 2 here] |  |  | > -4
[Bis(aminomethyl)tetramethylenesilane]dichloropaltinum(II) [listing 2 of 2 here] | 89.1 | 25.7 | 
[Bis(aminomethyl)tetramethylenesilane]tetrachloropaltinum(IV) [listing 1 of 2 here] |  |  | > -4
[Bis(aminomethyl)tetramethylenesilane]tetrachloropaltinum(IV) [listing 2 of 2 here] | 49 | 4.47 | 
cis-Bis[[(trimethylsilyl)methyl]amino]tetrachloroplatinum(IV) [listing 1 of 2 here] |  |  | > -4.06
cis-Bis[[(trimethylsilyl)methyl]amino]tetrachloroplatinum(IV) [listing 2 of 2 here] | 22.9 | 5.89 | 
